According to ChEMBL document CHEMBL1124316, “Synthesis and activity of nonhydrolyzable pseudomonic acid analogues” (J Med Chem, 1989):
In brackets after ≈: the same amount, converted by molar mass.

Key:
Streptococcus pyogenes = assay: In vitro antibacterial activity against Streptococcus pyogenes EES 61; type: functional
How it was run: (§1)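 MICs were determined by agar dilution on brain heart infusion agar, with an inoculum of 10⁴ cfu/spot. Strains were either clinical isolates kept frozen in a culture collection or ATCC strains.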

Escherichia coli [1] = assay: In vitro antibacterial activity against Escherichia coli Juhl; type: functional; how it was run: as §1
Isoleucine--tRNA ligase = Isoleucine--tRNA ligase (Escherichia coli K-12, UniProt P00956); assay: Inhibitory activity against Isoleucyl-tRNA synthetase
How it was run: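 Isoleucyl-tRNA synthetase was isolated from Escherichia coli and purified to homogeneity. IC50 values were measured by the ATP-pyrophosphate exchange assay.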

Streptococcus agalactiae = assay: In vitro antibacterial activity against Streptococcus agalactiae CMX 508; type: functional; how it was run: as §1
Escherichia coli [2] = assay: In vitro antibacterial activity against Escherichia coli SS; type: functional; how it was run: as §1
Staphylococcus aureus = assay: In vitro antibacterial activity against Staphylococcus aureus ATCC […]; type: functional; how it was run: as §1
[3] = tested on: Staphylococcus epidermidis; assay: In vitro antibacterial activity against Staphylococcus epidermidis 3519; type: functional; how it was run: as §1
[4] = Streptococcus pyogenes, read-out: MIC
[5] = Escherichia coli, read-out: MIC

Sequence of Isoleucine--tRNA ligase (P00956 whole entry): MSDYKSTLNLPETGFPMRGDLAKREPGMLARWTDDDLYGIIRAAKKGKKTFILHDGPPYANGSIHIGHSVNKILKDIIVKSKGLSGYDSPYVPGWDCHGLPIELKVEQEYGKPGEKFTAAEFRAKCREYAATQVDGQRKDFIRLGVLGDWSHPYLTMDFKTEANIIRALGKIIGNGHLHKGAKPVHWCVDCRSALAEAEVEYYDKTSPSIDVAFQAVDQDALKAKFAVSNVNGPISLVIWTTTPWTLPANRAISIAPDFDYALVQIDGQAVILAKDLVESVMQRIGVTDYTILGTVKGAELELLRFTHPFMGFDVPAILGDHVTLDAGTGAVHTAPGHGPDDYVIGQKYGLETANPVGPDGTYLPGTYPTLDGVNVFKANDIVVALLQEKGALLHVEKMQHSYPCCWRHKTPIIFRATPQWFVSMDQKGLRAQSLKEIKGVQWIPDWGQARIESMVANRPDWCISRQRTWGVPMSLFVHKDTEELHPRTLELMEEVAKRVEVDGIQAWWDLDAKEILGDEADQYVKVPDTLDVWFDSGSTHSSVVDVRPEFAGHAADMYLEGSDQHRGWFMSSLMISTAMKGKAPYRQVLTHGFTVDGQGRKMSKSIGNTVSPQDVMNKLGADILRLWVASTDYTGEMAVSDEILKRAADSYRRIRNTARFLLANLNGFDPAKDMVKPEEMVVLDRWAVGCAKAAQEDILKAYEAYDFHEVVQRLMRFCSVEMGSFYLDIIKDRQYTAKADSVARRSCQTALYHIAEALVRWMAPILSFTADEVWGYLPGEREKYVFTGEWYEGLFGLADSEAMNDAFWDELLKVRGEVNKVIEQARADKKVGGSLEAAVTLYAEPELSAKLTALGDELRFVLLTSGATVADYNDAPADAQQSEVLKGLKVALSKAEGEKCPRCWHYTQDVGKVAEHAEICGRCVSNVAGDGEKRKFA

MIC (Streptococcus pyogenes; [4]) [µg/mL] | MIC (Escherichia coli [1]) [µg/mL] | IC50 (Isoleucine--tRNA ligase) [µM] | MIC (Streptococcus agalactiae) [µg/mL] | MIC (Escherichia coli [2]; [5]) [µg/mL] | MIC (Staphylococcus aureus) [µg/mL] | MIC [3] [µg/mL] | MIC (Streptococcus pyogenes) [µg/mL] | MIC (Escherichia coli [2]) [µg/mL] | SMILES
12.5 (≈ 30.6 µM) | > 100 | 46.5 | 50 (≈ 122 µM) | 12.5 (≈ 30.6 µM) | 25 (≈ 61.2 µM) | 50 (≈ 122 µM) |  |  | C/C(=C/Sc1ccccc1)C[C@@H]1OC[C@H](C[C@@H]2O[C@H]2[C@@H](C)[C@H](C)O)[C@@H](O)[C@H]1O
3.1 (≈ 7.59 µM) | > 100 | 11 | 6.2 (≈ 15.2 µM) | 1.56 (≈ 3.82 µM) | 3.1 (≈ 7.59 µM) | 6.2 (≈ 15.2 µM) |  |  | C/C(=C\Sc1ccccc1)C[C@@H]1OC[C@H](C[C@@H]2O[C@H]2[C@@H](C)[C@H](C)O)[C@@H](O)[C@H]1O
0.1 (≈ 0.195 µM) | 50 (≈ 97.5 µM) | 3.32 | 3.1 (≈ 6.05 µM) | 0.05 (≈ 0.0975 µM) | 0.39 (≈ 0.761 µM) | 0.39 (≈ 0.761 µM) |  |  | COC(=O)CCCCCCCCCC(=O)/C=C(\C)C[C@@H]1OCC(C[C@@H]2O[C@H]2[C@@H](C)[C@H](C)O)[C@@H](O)[C@H]1O (some centres undefined)
0.39 (≈ 0.964 µM) | 100 (≈ 247 µM) | 0.494 | 3.1 (≈ 7.66 µM) | 0.2 (≈ 0.494 µM) | 0.2 (≈ 0.494 µM) | 0.39 (≈ 0.964 µM) |  |  | C/C(=C\C(=O)c1ccccc1)C[C@@H]1OCC(C[C@@H]2O[C@H]2[C@@H](C)[C@H](C)O)[C@@H](O)[C@H]1O (some centres undefined)
0.1 (≈ 0.194 µM) | 50 (≈ 97.2 µM) | 1.17 | 0.78 (≈ 1.52 µM) | 0.05 (≈ 0.0972 µM) | 0.2 (≈ 0.389 µM) | 0.39 (≈ 0.758 µM) |  |  | COC(=O)CCCCCCCCOC(=O)/C=C(\C)C[C@@H]1OCC(C[C@@H]2O[C@H]2[C@@H](C)[C@H](C)O)[C@@H](O)[C@H]1O (some centres undefined)
6.2 (≈ 18.1 µM) | > 100 | 794 | 100 (≈ 292 µM) | 25 (≈ 73 µM) | 100 (≈ 292 µM) | 100 (≈ 292 µM) |  |  | C[C@H]([C@@H]1O[C@H]1CC1CO[C@@H](CC2=CC(=O)OC2)[C@H](O)[C@@H]1O)[C@H](C)O (some centres undefined)
100 (≈ 200 µM) | > 100 | 1.7 | > 100 | 12.5 (≈ 25 µM) | > 100 | > 100 |  |  | COC(=O)CCCCCCCCOC/C=C(\C)C[C@@H]1OCC(C[C@@H]2O[C@H]2[C@@H](C)[C@H](C)O)[C@@H](O)[C@H]1O (some centres undefined)
1.56 (≈ 2.57 µM) | > 100 | 14.8 | > 100 | 6.2 (≈ 10.2 µM) | 1.56 (≈ 2.57 µM) | 1.56 (≈ 2.57 µM) |  |  | CSC(CCCCCCCCCC(=O)/C=C(\C)C[C@@H]1OCC(C[C@@H]2O[C@H]2[C@@H](C)[C@H](C)O)[C@@H](O)[C@H]1O)(SC)SC (some centres undefined)
25 (≈ 59.4 µM) | > 100 | 181 | > 100 | > 100 | > 100 | > 100 |  |  | CCCCS(=O)(=O)/C=C(\C)C[C@@H]1OCC(C[C@@H]2O[C@H]2[C@@H](C)[C@H](C)O)[C@@H](O)[C@H]1O (some centres undefined)
50 (≈ 96.8 µM) | > 100 | 18.4 | > 100 | 25 (≈ 48.4 µM) | 100 (≈ 194 µM) | > 100 |  |  | COC(=O)CCCCCCCCSC/C=C(\C)C[C@@H]1OCC(C[C@@H]2O[C@H]2[C@@H](C)[C@H](C)O)[C@@H](O)[C@H]1O (some centres undefined)
> 100 | > 100 | > 1230 | > 100 | 100 (≈ 306 µM) | > 100 | > 100 |  |  | C[C@H]([C@@H]1O[C@H]1CC1CO[C@@H](Cc2ccoc2)[C@H](O)[C@@H]1O)[C@H](C)O (some centres undefined)
> 100 | > 100 | > 774 | > 100 | > 100 | > 100 | > 100 |  |  | COC(=O)CCCCCCCCOC(=O)CC(=O)C[C@@H]1OCC(C[C@@H]2O[C@H]2[C@@H](C)[C@H](C)O)[C@@H](O)[C@H]1O (some centres undefined)
100 (≈ 248 µM) | > 100 | 390 | > 100 | 50 (≈ 124 µM) | > 100 | > 100 |  |  | CCCCSC/C=C(\C)C[C@@H]1OCC(C[C@@H]2O[C@H]2[C@@H](C)[C@H](C)O)[C@@H](O)[C@H]1O (some centres undefined)
0.78 (≈ 2.01 µM) | > 100 | 5.4 | 3.1 (≈ 7.98 µM) | 0.78 (≈ 2.01 µM) | 1.56 (≈ 4.01 µM) | 0.78 (≈ 2.01 µM) |  |  | CCCCS/C=C(\C)C[C@@H]1OCC(C[C@@H]2O[C@H]2[C@@H](C)[C@H](C)O)[C@@H](O)[C@H]1O (some centres undefined)
0.1 | > 100 | 0.191 | 0.78 | 0.2 | 0.1 | 0.1 |  |  | C/C(=C\C(=O)OCCCCCCCCC(=O)[O-])C[C@@H]1OCC(C[C@@H]2O[C@H]2[C@@H](C)[C@H](C)O)[C@@H](O)[C@H]1O.[Na+] (some centres undefined)
50 (≈ 129 µM) | > 100 | 51.7 | > 100 | 12.5 (≈ 32.3 µM) | 100 (≈ 259 µM) | 100 (≈ 259 µM) |  |  | CCCCOC/C=C(\C)C[C@@H]1OCC(C[C@@H]2O[C@H]2[C@@H](C)[C@H](C)O)[C@@H](O)[C@H]1O (some centres undefined)
> 100 | > 100 | 744 | > 100 | 100 (≈ 257 µM) | > 100 | > 100 |  |  | CCCCS/C=C(/C)C[C@@H]1OCC(C[C@@H]2O[C@H]2[C@@H](C)[C@H](C)O)[C@@H](O)[C@H]1O (some centres undefined)
 |  | 171 |  |  |  |  | >100 | 100 (≈ 247 µM) | CCCC[S+]([O-])/C=C(\C)C[C@@H]1OCC(C[C@@H]2O[C@H]2[C@@H](C)[C@H](C)O)[C@@H](O)[C@H]1O (stereo in doubt; 14)
100 (≈ 247 µM) | > 100 | > 989 | > 100 | 100 (≈ 247 µM) | > 100 | > 100 |  |  | CCCC[S+]([O-])/C=C(\C)C[C@@H]1OCC(C[C@@H]2O[C@H]2[C@@H](C)[C@H](C)O)[C@@H](O)[C@H]1O (stereo in doubt; 15)
